Here are results for 48 compounds from ChEMBL document CHEMBL1126182, “Antibacterials. synthesis and structure-activity studies of 3-aryl-2-oxooxazolidines. 4. Multiply-substituted aryl derivatives” (1992).

Values after ≈ are worked out from the molar mass of the structure shown.

The test system of one assay is Staphylococcus aureus. Nature of the assay: Antibacterial activity against Staphylococcus aureus SFCO-1a cell line. Type of assay: functional. An outline of the steps:
(§1)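 MIC by microtiter broth dilution. For racemic samples, the measured MIC was divided by two, since only one oxazolidinone enantiomer is antibacterial.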

The next assay relates to Enterococcus faecalis. Nature of the assay: Antibacterial activity against Enterococcus faecalis STCO-19. Type of assay: functional. An outline of the steps:
as §1

As to `CC(=O)NCC1CN(c2cccc(I)c2)C(=O)O1` (stereo unspecified), the values for the MIC in the assay with Staphylococcus aureus and with Enterococcus faecalis were 64 µg/mL (≈ 178 µM) and 128 µg/mL (≈ 355 µM), respectively.

Regarding `CC(=O)NCC1CN(c2ccc(C(C)=O)c(O)c2)C(=O)O1` (stereo unspecified), the MIC against Staphylococcus aureus and in the assay on Enterococcus faecalis was 2 µg/mL (≈ 6.84 µM) each time.

For `CC(=O)NC[C@H]1CN(c2ccc3c(c2)CCC3)C(=O)O1`, the MIC against Staphylococcus aureus was determined as 2 µg/mL (≈ 7.29 µM); in the assay with Enterococcus faecalis it was 4 µg/mL (≈ 14.6 µM).

Turning to `CSc1ccc(N2CC(CNC(C)=O)OC2=O)cc1[N+](=O)[O-]` (stereo unspecified), the MIC against Staphylococcus aureus and in the assay on Enterococcus faecalis was 8 µg/mL (≈ 24.6 µM) each time.

As to `CC(=O)NCC1CN(c2cccc([N+](=O)[O-])c2)C(=O)O1` (stereo unspecified), the MIC in the assay with Staphylococcus aureus and against Enterococcus faecalis was 4 µg/mL (≈ 14.3 µM) each time.

As for `CC(=O)NCC1CN(c2cccc(Cl)c2)C(=O)O1` (stereo unspecified), the values for the MIC in the assay on Staphylococcus aureus and in the assay with Enterococcus faecalis were 64 µg/mL (≈ 238 µM) and 128 µg/mL (≈ 476 µM), respectively.

For `C#Cc1ccc(N2C[C@H](CNC(C)=O)OC2=O)c(F)c1`, the MIC in the assay with Staphylococcus aureus and in the assay on Enterococcus faecalis was 128 µg/mL (≈ 463 µM) throughout.

As to `CSc1cc(N2CC(CNC(C)=O)OC2=O)ccc1C(C)=O` (stereo unspecified), the MIC in the assay on Staphylococcus aureus and against Enterococcus faecalis was greater than 128 µg/mL in each case.

For the compound `CC(=O)NC[C@H]1CN(c2ccc(C(C)=O)cc2F)C(=O)O1`, the MIC against Staphylococcus aureus and with Enterococcus faecalis was 32 µg/mL (≈ 109 µM) each time.

As for `COc1cc(OC)cc(N2CC(CNC(C)=O)OC2=O)c1` (stereo unspecified), the MIC against Staphylococcus aureus and against Enterococcus faecalis was greater than 128 µg/mL in each case.

`CC(=O)NCC1CN(c2ccccc2)C(=O)O1` (stereo unspecified): the MIC in the assay with Staphylococcus aureus and in the assay with Enterococcus faecalis was 128 µg/mL (≈ 546 µM) throughout.

Take `CC(=O)NCC1CN(c2c(F)cc(C(C)=O)cc2F)C(=O)O1` (stereo unspecified): the MIC against Staphylococcus aureus and in the assay with Enterococcus faecalis was greater than 128 µg/mL in each case.

Turning to `CC(=O)NC[C@H]1CN(c2ccc(C(C)=O)c(C)c2)C(=O)O1`, the MIC in the assay on Staphylococcus aureus and with Enterococcus faecalis was 1 µg/mL (≈ 3.44 µM) throughout.

On to `CC(=O)NCC1CN(c2cccc(F)c2)C(=O)O1` (stereo unspecified), for which the MIC against Staphylococcus aureus and in the assay on Enterococcus faecalis was 32 µg/mL (≈ 127 µM) in each case.

For `CCCc1cc(N2CC(CNC(C)=O)OC2=O)ccc1C(C)=O` (stereo unspecified), the MIC in the assay on Staphylococcus aureus and with Enterococcus faecalis was greater than 128 µg/mL in each case.

As for `CC(=O)NCC1CN(c2ccc(C(C)=O)c(F)c2)C(=O)O1` (stereo unspecified), the MIC against Staphylococcus aureus is 1 µg/mL (≈ 3.4 µM); with Enterococcus faecalis, 2 µg/mL (≈ 6.8 µM).

Regarding `CC(=O)NCC1CN(c2ccc(C(C)=O)c(Cl)c2)C(=O)O1` (stereo unspecified), the MIC against Staphylococcus aureus and against Enterococcus faecalis was 2 µg/mL (≈ 6.44 µM) in each case.

Take `CC(=O)NCC1CN(c2ccc(C(C)=O)c(N)c2)C(=O)O1` (stereo unspecified): the MIC against Staphylococcus aureus and with Enterococcus faecalis was 4 µg/mL (≈ 13.7 µM) in each case.

For `CC(=O)NCC1CN(c2cccc(C)c2)C(=O)O1` (stereo unspecified), the MIC with Staphylococcus aureus and against Enterococcus faecalis was 32 µg/mL (≈ 129 µM) throughout.

Consider `CC(=O)NC[C@H]1CN(c2ccc3ccccc3c2)C(=O)O1`, for which the MIC against Staphylococcus aureus was 4 µg/mL (≈ 14.1 µM); in the assay with Enterococcus faecalis, 8 µg/mL (≈ 28.1 µM).

Regarding `COc1cc(N2CC(CNC(C)=O)OC2=O)ccc1C(C)=O` (stereo unspecified), the MIC with Staphylococcus aureus and against Enterococcus faecalis was greater than 128 µg/mL throughout.

Consider `CC(=O)NCC1CN(c2cccc(N)c2)C(=O)O1` (stereo unspecified), for which the MIC in the assay on Staphylococcus aureus and in the assay with Enterococcus faecalis was greater than 128 µg/mL each time.

With `CC(=O)NC[C@H]1CN(c2ccc3[nH]ccc3c2)C(=O)O1`, the MIC against Staphylococcus aureus and against Enterococcus faecalis was greater than 128 µg/mL throughout.

Turning to `CSc1cccc(N2CC(CNC(C)=O)OC2=O)c1` (stereo unspecified), the MIC with Staphylococcus aureus and against Enterococcus faecalis was 16 µg/mL (≈ 57.1 µM) in each case.

For `CCCc1ccc(N2C[C@H](CNC(C)=O)OC2=O)cc1`, the MIC against Staphylococcus aureus turned out to be 2 µg/mL (≈ 7.24 µM); with Enterococcus faecalis, 4 µg/mL (≈ 14.5 µM).

For the compound `CC(=O)NCC1CN(c2cccc(Br)c2)C(=O)O1` (stereo unspecified), the MIC against Staphylococcus aureus is 16 µg/mL (≈ 51.1 µM); with Enterococcus faecalis it was 64 µg/mL (≈ 204 µM).

As to `CC(=O)NCC1CN(c2cccc([S+](C)[O-])c2)C(=O)O1` (stereo unspecified), the MIC against Staphylococcus aureus and in the assay with Enterococcus faecalis was greater than 128 µg/mL each time.

With `CC(=O)NCC1CN(c2ccc([S+](C)[O-])c([N+](=O)[O-])c2)C(=O)O1` (stereo unspecified), the MIC against Staphylococcus aureus and in the assay on Enterococcus faecalis was 8 µg/mL (≈ 23.4 µM) each time.

For `CCCc1cccc(N2CC(CNC(C)=O)OC2=O)c1` (stereo unspecified), the MIC came to 64 µg/mL (≈ 232 µM) in the assay with Staphylococcus aureus and 128 µg/mL (≈ 463 µM) against Enterococcus faecalis.

Turning to `CCc1cc(N2CC(CNC(C)=O)OC2=O)ccc1C(C)=O` (stereo unspecified), the MIC in the assay on Staphylococcus aureus turned out to be 16 µg/mL (≈ 52.6 µM); against Enterococcus faecalis, 8 µg/mL (≈ 26.3 µM).

On to `CC(=O)NC[C@H]1CN(c2ccc([N+](=O)[O-])cc2[N+](=O)[O-])C(=O)O1`, for which the MIC against Staphylococcus aureus and against Enterococcus faecalis was greater than 128 µg/mL each time.

For the compound `CC(=O)NC[C@H]1CN(c2ccc(C)c(C)c2)C(=O)O1`, the figures for the MIC with Staphylococcus aureus and against Enterococcus faecalis were 8 µg/mL (≈ 30.5 µM) and 16 µg/mL (≈ 61 µM), respectively.

Turning to `CC(=O)NCC1CN(c2cc(C)cc(C)c2)C(=O)O1` (stereo unspecified), the MIC with Staphylococcus aureus and against Enterococcus faecalis was greater than 128 µg/mL in each case.

In the case of `CC(=O)NCC1CN(c2ccc([S+](C)[O-])c(C)c2)C(=O)O1` (stereo unspecified), the MIC against Staphylococcus aureus and in the assay on Enterococcus faecalis was 8 µg/mL (≈ 25.8 µM) each time.

Take `COc1cc([N+](=O)[O-])ccc1N1C[C@H](CNC(C)=O)OC1=O`: the MIC against Staphylococcus aureus and in the assay with Enterococcus faecalis was greater than 128 µg/mL each time.

In the case of `CC(=O)NCC1CN(c2ccc(C(C)=O)c(I)c2)C(=O)O1` (stereo unspecified), the MIC against Staphylococcus aureus and in the assay with Enterococcus faecalis was 32 µg/mL (≈ 79.6 µM) throughout.

In the case of `CC(=O)NCC1CN(c2cccc(S(C)(=O)=O)c2)C(=O)O1` (stereo unspecified), the MIC with Staphylococcus aureus and in the assay on Enterococcus faecalis was greater than 128 µg/mL throughout.

`COc1cccc(N2CC(CNC(C)=O)OC2=O)c1` (stereo unspecified): the MIC with Staphylococcus aureus and with Enterococcus faecalis was 64 µg/mL (≈ 242 µM) in each case.

Regarding `CC(=O)NCC1CN(c2ccc(C(C)=O)c([S+](C)[O-])c2)C(=O)O1` (stereo unspecified), the MIC in the assay with Staphylococcus aureus and with Enterococcus faecalis was greater than 128 µg/mL in each case.

For the compound `COc1ccc([N+](=O)[O-])cc1N1C[C@H](CNC(C)=O)OC1=O`, the MIC with Staphylococcus aureus and with Enterococcus faecalis was greater than 128 µg/mL each time.

As for `CC(=O)NCC1CN(c2ccc([S+](C)[O-])cc2)C(=O)O1` (stereo unspecified), the MIC in the assay on Staphylococcus aureus and against Enterococcus faecalis was 4 µg/mL (≈ 13.5 µM) throughout.

Take `CSc1ccc(N2CC(CNC(C)=O)OC2=O)cc1` (stereo unspecified): the MIC in the assay with Staphylococcus aureus and with Enterococcus faecalis was 4 µg/mL (≈ 14.3 µM) each time.

For `CC(=O)NCC1CN(c2ccc(C(C)=O)c(S(C)(=O)=O)c2)C(=O)O1` (stereo unspecified), the MIC in the assay on Staphylococcus aureus and against Enterococcus faecalis was greater than 128 µg/mL throughout.

For the compound `CC(=O)NCC1CN(c2ccc(C(C)=O)c(Br)c2)C(=O)O1` (stereo unspecified), the MIC with Staphylococcus aureus was determined as 4 µg/mL (≈ 11.3 µM); in the assay with Enterococcus faecalis it was 8 µg/mL (≈ 22.5 µM).

With `CCc1cccc(N2CC(CNC(C)=O)OC2=O)c1` (stereo unspecified), the MIC against Staphylococcus aureus and against Enterococcus faecalis was 16 µg/mL (≈ 61 µM) throughout.

In the case of `CC(=O)NCC1CN(c2cccc(O)c2)C(=O)O1` (stereo unspecified), the MIC with Staphylococcus aureus and in the assay with Enterococcus faecalis was greater than 128 µg/mL throughout.

For `CC(=O)NC[C@H]1CN(c2ccc(C(C)=O)cc2)C(=O)O1` [DUP-721], the results for the MIC against Staphylococcus aureus and in the assay on Enterococcus faecalis were 0.5 µg/mL (≈ 1.81 µM) and 1 µg/mL (≈ 3.62 µM), respectively.

On to `CC(=O)NC[C@H]1CN(c2ccc3c(c2)CCC3=O)C(=O)O1` [PNU-82965], for which the MIC against Staphylococcus aureus and with Enterococcus faecalis was 2 µg/mL (≈ 6.94 µM) each time.
